From ChEMBL document CHEMBL4513216, “Probing the Open Global Health Chemical Diversity Library for Multistage-Active Starting Points for Next-Generation Antimalarials” (ACS Infect Dis, 2020)

Test: Toxicity liver stage against HepG2, at 10uM
Assay type: cell-based
Parameters: test concentration 10 uM, cell line HepG2-A16-CD81EGFP
Settings: human, HepG2-A16-CD81EGFP cells; read-out: INHIBITION
Procedure, shortened: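 Uninfected HepG2-A16-CD81EGFP cells, 3 × 10^3 per well, 1536-well, plated on prespotted compound at 10 μM final, parasite-free screening media added to match infected plates; puromycin 10 μM positive, DMSO 0.5% negative; run in parallel with 48 h PbLuc assay at 37 °C, 5% CO2; viability by CellTiter-Glo luminescence, normalized to controls.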

| Structure (SMILES) | cytotoxicity at 10 µM [%] |
| --- | --- |
| O=C(C1CCOCC1)N1C[C@H](OCc2cccnc2)[C@H]2COC[C@H]21 | 1.99 |
| COc1ccc(CCNC(=O)c2ccc(=O)n(C)c2)c(Cl)c1 | -10.3 |
| Cc1n[nH]c(C(=O)N2CCCC(C)CC2)c1Br (stereo not given) | -1.74 |
| O=C(NCc1cc2n(n1)CCCNC2)C1(c2ccccc2)CCCCC1 | -10.6 |
| COc1ccc(CSCC(O)CO)c(Cl)c1 (stereo not given) | -142 |
| CN(Cc1ccc(OC(F)F)cc1)C(=O)CS(=O)(=O)c1ccc(Cl)cc1 | 5.19 |
| CC1(Cc2ccc(F)cc2)Cc2cc(C(=O)NCCO)ccc2O1 (stereo not given) | -2.89 |
| c1ccc(-n2ncc(CN3CCCC3Cn3cccn3)n2)cc1 (stereo not given) | -2.73 |
| Cn1ccc(NC(=O)CN2CCC(Oc3cnccn3)CC2)n1 | 4.3 |
| N[C@H]1CN(C(=O)CCc2ccccn2)C[C@@H]1c1ccccc1 | -0.23 |
| CNc1nc(C)c(C(=O)N2C[C@@H](C(=O)O)[C@H](C3CC3)C2)s1 | 4.29 |
| CCC1COCCN1C(=O)NCc1nccn1CCc1ccccc1 (stereo not given) | 4.42 |
| Brc1ccc(-c2nnc(CN(Cc3cccs3)CC3CCCO3)o2)s1 (stereo not given) | 23.2 |
| O=C(c1cnc(NCC2CCCO2)c(Cl)c1)N1CCOCC1 (stereo not given) | 0.0875 |
| CN(Cc1cnn(C)c1)C(=O)Cn1c(CS(C)(=O)=O)nc2ccccc21 | 1.05 |
| CN(C)c1cc(C(=O)NCCc2n[nH]c(=O)[nH]2)ccn1 | -1.89 |
| C1CCC(CN2Cc3nnn(CC4CC4)c3C(COCC3CC3)C2)C1 (stereo not given) | 19.7 |
| CCN(Cc1ccccc1)C(=O)CN1CCCC(Cn2cncn2)C1 (stereo not given) | 0.421 |
| Cc1ccccc1OCCSc1nnc(CC2CCS(=O)(=O)C2)n1C (stereo not given) | 1.27 |
| CC(NC(=O)Nc1ccc(OC2CCCC2)cc1)c1nc[nH]n1 (stereo not given) | -5.42 |
| O=C1CC(c2ccc(F)cc2)c2cnn(C3CCCC3)c2N1 (stereo not given) | 3.82 |
| Cc1c(CN(C)c2cc(C3CCCNC3)ncn2)[nH]c2ccccc12 (stereo not given) | 1.99 |
| Cc1cnc(CC2COCCN(C(=O)CN3CCOCC3)C2)cn1 (stereo not given) | 9.07 |
| CN(C)C(C(=O)N1CCN(CC(F)(F)F)CC1)c1ccccc1F (stereo not given) | -2.42 |
| COC(=O)c1ccoc1CN(C1CC1)C1CCS(=O)(=O)C1 (stereo not given) | 2.22 |
| CCOCCCNC(=O)C1(C)CCC(=O)N1c1cc(OC)ccc1OC (stereo not given) | 0.957 |
| Cc1ccccc1CN1CCC(CNc2ncnc3c2CCNCC3)C1 (stereo not given) | -7.13 |
| O=C(Nc1ccc2c(c1)OCO2)c1ccc(N2CCCC2)nn1 | 54.7 |

| Structure (SMILES) | cytotoxicity at 10 µM [%] |
| --- | --- |
| Cc1nc(C2CCCN2Cc2nnc(Cc3ccccc3)o2)no1 (stereo not given) | -5 |
| CCc1cnc(C)nc1NCCSc1nnc(C)n1CC | -4.19 |
| NC(=O)CS(=O)(=O)Cc1ccc(F)cc1 | -3.71 |
| CC(C)c1noc(C(C)N2CCN(Cc3noc(C(C)(C)C)n3)CC2)n1 (stereo not given) | -14.6 |
| O=c1[nH]nc2c(S(=O)(=O)N3CCN(c4ccc(F)cc4)CC3)cccn12 | 11.8 |
| O=C(NCCCc1ccncc1)C1CCCN(Cc2ccco2)C1 (stereo not given) | 20.1 |
| CSCC(C)C(=O)NCc1c(C)nc2cc(=O)[nH]n2c1C (stereo not given) | -16.3 |
| COC1CN(CCO)S(=O)(=O)c2ccccc21 (stereo not given) | 3.54 |
| NC(=O)CC1CCN(C(=O)NCc2ccccc2-n2cccn2)CC1 | 2.19 |
| O=C(NCc1ccncc1)N(Cc1ccc(F)cc1F)C1CC1 | 3.9 |
| Cc1ccc(N2CCc3ncnc(C4CC4)c3CC2)nn1 | -85 |
| CCCN(CCn1c(=O)oc2ccccc21)CC1CC1 | 1.78 |
| NCC1(c2cccc(C(F)(F)F)c2)CC1 | -11.2 |
| O=C(Nc1ccccc1N1CCOC1=O)N1CCSCC1 | 3.15 |
| CCC(=O)N1CCN(C(=O)Nc2ccc(Cl)cc2)[C@H]2CS(=O)(=O)C[C@H]21 | -43.9 |
| O=C(O)c1ccc(-c2cscn2)cc1 | 7.68 |
| CNC(=O)c1cc2c(nc1NC(C)C)CCNCC2 | 0.102 |
| Cc1ccc(CN2C[C@@H]3CN(c4ncc(F)cn4)C[C@@H]3C2)cc1 | 1.86 |
| O=C(Cc1ccon1)N1CCN(c2ccncc2Cl)CC1 | -2.47 |
| CN(Cc1cccc(F)c1)C(=O)c1ccncc1Cl | 10.5 |
| CC1CS(=O)(=O)CCN1Cc1ccccc1OCC(F)(F)F (stereo not given) | -4.86 |
| CC(C)c1noc(CN(Cc2ccc(F)cc2)C2CC2)n1 | 6.83 |
| Cc1ccccc1-c1noc(CNc2ccc(F)cc2OCCO)n1 | -41.7 |
| Cc1cc(N(C)C)nc(C2CCNC2)n1 (stereo not given) | 0.812 |
| N#CC1(NC(=O)c2ccn(-c3ccccc3Cl)n2)CCSC1 (stereo not given) | 0.462 |
| CC(C)c1ccc(CCC(=O)N(C)C2CCN(C)C2=O)cc1 (stereo not given) | -7.79 |
| Cc1c(NC(=O)c2cccc(Br)c2)c(C(=O)N(C)C)nn1C | 2.35 |
